Data on 25 molecules can be found in ChEMBL document CHEMBL4354865 (J Med Chem, 2020).

In general, pIC50 refers to the IC50 on a negative log10 scale, so that one unit is a factor of ten. As usually defined, the inhibition is the share of the control response that was lost under treatment.

Data set [1] in a line: Cytotoxicity against human A375 cells assessed as cell viability at 1 uM measured after 48 hrs by MTT assay relative to control. In kind it is cell-based, A-375. The settings on record: read-out: Activity. Summed up:
(§1)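 A375 cells, unstimulated or stimulated with recombinant human IFN-γ, were left untreated or treated with 1 µM compound for 48 h. L-Kyn was measured by HPLC and cell viability was assessed.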
A general note: Tetrazolium dyes change colour on reduction, which living cells bring about.

For data set [2], the target named is T1, Indoleamine 2,3-dioxygenase 1 (Homo sapiens, UniProt P14902). In words: Inhibition of IDO1 in IFNgamma-stimulated human A375 cells assessed as reduction in L-Kyn level measured after 48 hrs by HPLC analysis.
Target sequence in this assay (P14902 whole entry): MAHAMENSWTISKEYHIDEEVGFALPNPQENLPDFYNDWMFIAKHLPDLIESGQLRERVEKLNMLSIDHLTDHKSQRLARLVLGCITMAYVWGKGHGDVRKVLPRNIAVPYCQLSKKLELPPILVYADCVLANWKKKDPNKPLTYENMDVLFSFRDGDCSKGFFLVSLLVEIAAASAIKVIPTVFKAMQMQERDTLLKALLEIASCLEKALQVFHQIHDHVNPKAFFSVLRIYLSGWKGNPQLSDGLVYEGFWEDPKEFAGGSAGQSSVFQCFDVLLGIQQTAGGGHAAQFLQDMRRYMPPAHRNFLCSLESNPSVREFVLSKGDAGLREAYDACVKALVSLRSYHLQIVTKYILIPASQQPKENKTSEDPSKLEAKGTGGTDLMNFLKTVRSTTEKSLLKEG
Data set [3] addresses T1, Indoleamine 2,3-dioxygenase 1. In words: Inhibition of IDO1 in IFNgamma-stimulated human A375 cells assessed as reduction in L-Kyn level at 1 uM measured after 48 hrs by HPLC analysis relative to control. In a few lines:
as §1
Target sequence in this assay (P14902 whole entry, looked up): as the sequence (P14902 whole entry) above

pIC50: −log10 of the molar value.

With `O=C(NCc1cccc(Cn2cnc3ccccc32)c1)c1ccc(Br)cc1`, in data set [1], the viability at 48 h, 1 µM worked out at 96%. Moreover, the negative-log IC50 (pIC50) in data set [2] was 6.87. The inhibition in data set [3] amounted to 98%.

Consider `O=C(NCc1cccc(Cn2cnc3ccccc32)c1)c1cccs1`, for which the viability at 48 h, 1 µM in data set [1] worked out at 98%. Further, in data set [3], the inhibition was determined as 62%.

For `Cc1ccc2[nH]c(C(=O)NCc3cccc(Cn4cnc5ccccc54)c3)cc2c1`, the viability at 48 h, 1 µM in data set [1] worked out at 99%. Also, in data set [2], the pIC50 was 6.20. Also, in data set [3], the inhibition was 90%.

Consider `O=C(NCc1cccc(Cn2cnc3ccccc32)c1)c1cc2ccccc2o1`, for which, in data set [1], the viability at 48 h, 1 µM came to 100%. In data set [2], the negative-log IC50 (pIC50) was 6.38. The inhibition in data set [3] stood at 91%.

Turning to `Cc1ccc(C(=O)NCc2cccc(Cn3cnc4ccccc43)c2)cc1`, the viability at 48 h, 1 µM in data set [1] was 94%. Further, in data set [2], the negative logarithm of the IC50 (pIC50) is 6.49. In addition, the inhibition in data set [3] was determined as 88%.

Take `COc1ccc2[nH]c(C(=O)NCc3cccc(Cn4cnc5ccccc54)c3)cc2c1`: the viability at 48 h, 1 µM in data set [1] came out at 55%.

`N#Cc1ccc(C(=O)NCc2cccc(Cn3cnc4ccccc43)c2)cc1F`: in data set [1], the viability at 48 h, 1 µM stood at 100%. Moreover, in data set [3], the inhibition came out at 32%.

On to `O=C(CNC(=O)c1ccccc1)NCc1cccc(Cn2cnc3ccccc32)c1`, for which the viability at 48 h, 1 µM in data set [1] was determined as 99%. Further, the inhibition in data set [3] was found to be 13%.

Take `O=C(NCc1cccc(Cn2cnc3ccccc32)c1)c1ccccc1`: in data set [1], the viability at 48 h, 1 µM is 98%. Moreover, the inhibition in data set [3] was 32%.

`O=C(NCc1cccc(Cn2cnc3ccccc32)c1)c1nc2ccccc2[nH]1`: the viability at 48 h, 1 µM in data set [1] came to 100%. Further, the pIC50 in data set [2] was 6.39. Moreover, in data set [3], the inhibition was found to be 83%.

As for `O=C(NCc1cccc(Cn2cnc3ccccc32)c1)c1cc2cc(O)ccc2[nH]1`, in data set [1], the viability at 48 h, 1 µM stood at 99%. Moreover, the pIC50 in data set [2] is 6.11. Also, the inhibition in data set [3] stood at 71%.

In the case of `O=C(CCN1CCOCC1)NCc1cccc(Cn2cnc3ccccc32)c1`, the viability at 48 h, 1 µM in data set [1] came out at 100%. The inhibition in data set [3] was 0%.

Turning to `N#Cc1ccc(C(=O)NCc2cccc(Cn3cnc4ccccc43)c2)c(F)c1`, the viability at 48 h, 1 µM in data set [1] was found to be 99%. In addition, the inhibition in data set [3] worked out at 37%.

In the case of `O=C(OCc1cccc(Cn2cnc3ccccc32)c1)c1cc(Br)c[nH]1`, in data set [1], the viability at 48 h, 1 µM turned out to be 100%. Besides, the inhibition in data set [3] worked out at 0%.

With `O=C(NCc1cccc(Cn2cnc3ccccc32)c1)c1ccc(F)cc1`, the viability at 48 h, 1 µM in data set [1] is 89%. Further, in data set [2], the pIC50 was 6.02. In data set [3], the inhibition came to 88%.

For the molecule `NCCCC(=O)NCc1cccc(Cn2cnc3ccccc32)c1`, in data set [1], the viability at 48 h, 1 µM is 100%. In data set [3], the inhibition turned out to be 0%.

As to `O=C(NCc1cccc(Cn2cnc3ccccc32)c1)c1cc2ccccc2s1`, the viability at 48 h, 1 µM in data set [1] was 88%. Also, the inhibition in data set [3] was found to be 77%.

For `CC(=O)NCC(=O)NCc1cccc(Cn2cnc3ccccc32)c1`, the viability at 48 h, 1 µM in data set [1] stood at 100%. Further, the inhibition in data set [3] was 0%.

Turning to `O=C(Cc1ccc2c(c1)OCO2)NCc1cccc(Cn2cnc3ccccc32)c1`, the viability at 48 h, 1 µM in data set [1] is 96%. In addition, the inhibition in data set [3] came out at 5%.

Regarding `O=C(NCc1cccc(Cn2cnc3ccccc32)c1)c1ccc(Cl)cc1`, in data set [1], the viability at 48 h, 1 µM was 96%. Further, the negative-log IC50 (pIC50) in data set [2] is 6.32. In addition, the inhibition in data set [3] came out at 99%.

Consider `O=C(NCc1cccc(Cn2cnc3ccccc32)c1)c1ccc[nH]1`, for which, in data set [1], the viability at 48 h, 1 µM was 94%. Besides, the inhibition in data set [3] is 72%.

On to `O=C(NCc1cccc(Cn2cnc3ccccc32)c1)c1ccco1`, for which the viability at 48 h, 1 µM in data set [1] is 100%. For the same molecule, the inhibition in data set [3] came to 25%.

Take `Cc1cc(C(=O)NCc2cccc(Cn3cnc4ccccc43)c2)ccc1C#N`: the viability at 48 h, 1 µM in data set [1] is 94%. The inhibition in data set [3] was 44%.

On to `O=C(NCc1cccc(Cn2cnc3ccccc32)c1)c1ccc(C(F)(F)F)cc1`, for which the viability at 48 h, 1 µM in data set [1] turned out to be 97%. The inhibition in data set [3] worked out at 81%.

With `O=C(NCc1cccc(Cn2ccc3ccccc32)c1)c1cc(Br)c[nH]1`, the viability at 48 h, 1 µM in data set [1] was determined as 100%. Besides, in data set [3], the inhibition was found to be 0%.
